ChEMBL document CHEMBL4387708, “Enhancement of Benzothiazoles as Pteridine Reductase-1 Inhibitors for the Treatment of Trypanosomatidic Infections” (J Med Chem, 2019)
pIC50: −log10 of the molar value. Calls of active or inactive are those of the source. The rule behind the calls is not given here.

Key:
[1] = Cytotoxicity against human THP1 cells after 72 hrs by MTT assay; type: cell-based, THP-1; settings: read-out: NOAEL
[2] = Cytotoxicity against human U2OS cells assessed as reduction in cell number; type: cell-based
[3] = Mitochondrial toxicity in human 786-O cells measured after 6 hrs by MitoTracker Red chloromethyl-X-rosamine based assay; type: cell-based, 786-0
Cytochrome P450 2C19 = Cytochrome P450 2C19 (Homo sapiens, UniProt P33261); assay: Inhibition of human CYP2C19 expressed in baculovirus infected insect cells using beetle D-luciferin as substrate preincubated for 30 mins followed by NADPH addition and measured after 30 mins by CYP450-Glo assay
[4] = Selectivity ratio of IC50 for Leishmania major pteridine reductase 1 to IC50 for N-terminal His-tagged Trypanosoma brucei pteridine reductase 1
[5] = Inhibition of N-terminal His-tagged Trypanosoma brucei pteridine reductase 1 using di-hydrobiopterine as substrate measured at 1 min interval for 50 mins in presence of NADPH
Summary of the method: (§1)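 Photometric PTR1 assay with NADPH and dihydrobiopterin substrate. H₄B formation is coupled non-enzymatically to cytochrome c reduction, read as signal increase at 550 nm.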

[6] = Cytotoxicity against human A549 cells after 48 hrs by Celltiter-glo assay; type: cell-based
Trypanosoma brucei [7] = assay: Growth inhibition of Trypanosoma brucei bloodstream forms at 10 uM measured after 72 hrs by resazurin-based fluorescence assay relative to control; type: organism-based; settings: for inhibition at 10 µM: Trypanosoma brucei, read-out: GI
[8] = target: Voltage-gated inwardly rectifying potassium channel KCNH2 (Homo sapiens, UniProt Q12809); assay: Displacement of Tracer Red from human ERG by fluorescence polarization assay
Pteridine reductase 1 = target: T1, Pteridine reductase 1 (Leishmania major, UniProt Q01782); assay: Inhibition of Leishmania major pteridine reductase 1 using di-hydrobiopterine as substrate in presence of NADPH; settings: for pIC50: read-out: IC50; summary of the method: as §1
T1 sequence (Q01782 whole entry): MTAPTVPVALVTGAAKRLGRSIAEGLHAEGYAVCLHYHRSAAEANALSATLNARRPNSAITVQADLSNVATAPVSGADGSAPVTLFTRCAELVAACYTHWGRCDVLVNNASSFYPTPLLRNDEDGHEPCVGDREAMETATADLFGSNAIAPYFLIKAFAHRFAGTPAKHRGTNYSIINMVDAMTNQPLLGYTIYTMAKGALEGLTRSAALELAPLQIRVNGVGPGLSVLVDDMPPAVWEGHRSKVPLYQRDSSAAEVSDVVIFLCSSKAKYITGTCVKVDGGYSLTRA

[9] = target: T2, Pteridine reductase 1 (Leishmania major) (UniProt Q01782); assay: Inhibition of Leishmania major pteridine reductase 1 at 50 uM using di-hydrobiopterine as substrate in presence of NADPH relative to control; summary of the method: as §1
T2 sequence (whole entry): T1 sequence (Q01782 whole entry)

Cytochrome P450 2D6 = Cytochrome P450 2D6 (Homo sapiens, UniProt P10635); assay: Inhibition of human CYP2D6 expressed in baculovirus infected insect cells using beetle D-luciferin as substrate preincubated for 30 mins followed by NADPH addition and measured after 30 mins by CYP450-Glo assay
Cytochrome P450 2C9 = Cytochrome P450 2C9 (Homo sapiens, UniProt P11712); assay: Inhibition of human CYP2C9 expressed in baculovirus infected insect cells using beetle D-luciferin as substrate preincubated for 30 mins followed by NADPH addition and measured after 30 mins by CYP450-Glo assay
Trypanosoma brucei [10] = assay: Inhibition of N-terminal His-tagged Trypanosoma brucei pteridine reductase 1 at 50 uM using di-hydrobiopterine as substrate measured at 1 min interval for 50 mins in presence of NADPH relative to control; summary of the method: as §1
Leishmania infantum = assay: Growth inhibition of luciferase expressing Leishmania infantum axenic amastigotes infected in human THP1 cells at 10 uM measured after 72 hrs by steady-glo luminescence assay relative to control; type: organism-based; settings: for growth inhibition (GI): leishmania infantum, 72 h, 10 µM
Cytochrome P450 1A2 = target: T3, Cytochrome P450 1A2 (Homo sapiens, UniProt P05177); assay: Inhibition of human CYP1A2 expressed in baculovirus infected insect cells using beetle D-luciferin as substrate preincubated for 30 mins followed by NADPH addition and measured after 30 mins by CYP450-Glo assay
T3 sequence (P05177 whole entry): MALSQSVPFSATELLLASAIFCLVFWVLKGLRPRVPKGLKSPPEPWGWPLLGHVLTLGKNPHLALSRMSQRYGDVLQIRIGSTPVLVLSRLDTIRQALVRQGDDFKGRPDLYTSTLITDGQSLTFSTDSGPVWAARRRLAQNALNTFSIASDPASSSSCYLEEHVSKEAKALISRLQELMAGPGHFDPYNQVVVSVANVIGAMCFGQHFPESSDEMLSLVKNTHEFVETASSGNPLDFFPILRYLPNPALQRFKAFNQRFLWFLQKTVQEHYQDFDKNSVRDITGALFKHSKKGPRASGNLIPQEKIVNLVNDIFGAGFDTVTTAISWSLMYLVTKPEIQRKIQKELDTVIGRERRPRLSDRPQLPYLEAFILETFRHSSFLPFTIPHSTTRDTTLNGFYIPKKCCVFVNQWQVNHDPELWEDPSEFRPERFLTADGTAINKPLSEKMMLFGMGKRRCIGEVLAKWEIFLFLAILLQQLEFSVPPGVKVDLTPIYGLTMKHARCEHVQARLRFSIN

Cytochrome P450 3A4 = Cytochrome P450 3A4 (Homo sapiens, UniProt P08684); assay: Inhibition of human CYP3A4 expressed in baculovirus infected insect cells using beetle D-luciferin as substrate preincubated for 30 mins followed by NADPH addition and measured after 30 mins by CYP450-Glo assay
Trypanosoma cruzi = assay: Growth inhibition of trypomastigote form of Trypanosoma cruzi Y infected in human U2OS cells at 50 uM measured after 72 hrs by DRAQ5 DNA dye based confocal microscopic analysis relative to control; type: organism-based; settings: for inhibition at 50 µM: Trypanosoma cruzi, Y, U2OS, read-out: GI; for growth inhibition (GI): trypanosoma cruzi, 50 µM

Sequence of Cytochrome P450 2D6 (P10635 whole entry): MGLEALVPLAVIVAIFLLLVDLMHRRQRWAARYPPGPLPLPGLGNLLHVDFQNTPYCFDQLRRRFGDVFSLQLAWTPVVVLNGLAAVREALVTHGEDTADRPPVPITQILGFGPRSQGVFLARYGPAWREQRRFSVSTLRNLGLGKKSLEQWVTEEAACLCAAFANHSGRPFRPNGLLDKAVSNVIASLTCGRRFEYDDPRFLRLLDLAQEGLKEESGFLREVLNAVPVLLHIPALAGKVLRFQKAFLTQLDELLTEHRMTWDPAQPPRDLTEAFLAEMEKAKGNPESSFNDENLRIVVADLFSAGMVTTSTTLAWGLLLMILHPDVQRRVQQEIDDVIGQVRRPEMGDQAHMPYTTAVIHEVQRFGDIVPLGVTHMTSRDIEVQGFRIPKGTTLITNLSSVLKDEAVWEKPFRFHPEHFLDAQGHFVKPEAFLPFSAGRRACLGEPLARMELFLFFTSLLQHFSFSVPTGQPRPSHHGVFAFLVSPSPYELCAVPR
Sequence of Cytochrome P450 2C9 (P11712 whole entry): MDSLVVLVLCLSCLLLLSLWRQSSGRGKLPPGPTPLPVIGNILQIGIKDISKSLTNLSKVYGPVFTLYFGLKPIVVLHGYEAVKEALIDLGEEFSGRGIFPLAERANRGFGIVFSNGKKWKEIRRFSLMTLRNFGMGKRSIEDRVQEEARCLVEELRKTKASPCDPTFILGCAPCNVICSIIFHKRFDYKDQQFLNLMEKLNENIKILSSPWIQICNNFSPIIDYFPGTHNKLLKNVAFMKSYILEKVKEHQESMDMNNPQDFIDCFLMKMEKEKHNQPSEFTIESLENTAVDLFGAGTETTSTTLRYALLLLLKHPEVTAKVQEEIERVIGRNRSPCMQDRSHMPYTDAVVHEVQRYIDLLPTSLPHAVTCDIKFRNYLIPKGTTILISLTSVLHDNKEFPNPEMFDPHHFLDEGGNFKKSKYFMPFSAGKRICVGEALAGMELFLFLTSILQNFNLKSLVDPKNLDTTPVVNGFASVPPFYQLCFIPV
Sequence of Voltage-gated inwardly rectifying potassium channel KCNH2 (Q12809 whole entry): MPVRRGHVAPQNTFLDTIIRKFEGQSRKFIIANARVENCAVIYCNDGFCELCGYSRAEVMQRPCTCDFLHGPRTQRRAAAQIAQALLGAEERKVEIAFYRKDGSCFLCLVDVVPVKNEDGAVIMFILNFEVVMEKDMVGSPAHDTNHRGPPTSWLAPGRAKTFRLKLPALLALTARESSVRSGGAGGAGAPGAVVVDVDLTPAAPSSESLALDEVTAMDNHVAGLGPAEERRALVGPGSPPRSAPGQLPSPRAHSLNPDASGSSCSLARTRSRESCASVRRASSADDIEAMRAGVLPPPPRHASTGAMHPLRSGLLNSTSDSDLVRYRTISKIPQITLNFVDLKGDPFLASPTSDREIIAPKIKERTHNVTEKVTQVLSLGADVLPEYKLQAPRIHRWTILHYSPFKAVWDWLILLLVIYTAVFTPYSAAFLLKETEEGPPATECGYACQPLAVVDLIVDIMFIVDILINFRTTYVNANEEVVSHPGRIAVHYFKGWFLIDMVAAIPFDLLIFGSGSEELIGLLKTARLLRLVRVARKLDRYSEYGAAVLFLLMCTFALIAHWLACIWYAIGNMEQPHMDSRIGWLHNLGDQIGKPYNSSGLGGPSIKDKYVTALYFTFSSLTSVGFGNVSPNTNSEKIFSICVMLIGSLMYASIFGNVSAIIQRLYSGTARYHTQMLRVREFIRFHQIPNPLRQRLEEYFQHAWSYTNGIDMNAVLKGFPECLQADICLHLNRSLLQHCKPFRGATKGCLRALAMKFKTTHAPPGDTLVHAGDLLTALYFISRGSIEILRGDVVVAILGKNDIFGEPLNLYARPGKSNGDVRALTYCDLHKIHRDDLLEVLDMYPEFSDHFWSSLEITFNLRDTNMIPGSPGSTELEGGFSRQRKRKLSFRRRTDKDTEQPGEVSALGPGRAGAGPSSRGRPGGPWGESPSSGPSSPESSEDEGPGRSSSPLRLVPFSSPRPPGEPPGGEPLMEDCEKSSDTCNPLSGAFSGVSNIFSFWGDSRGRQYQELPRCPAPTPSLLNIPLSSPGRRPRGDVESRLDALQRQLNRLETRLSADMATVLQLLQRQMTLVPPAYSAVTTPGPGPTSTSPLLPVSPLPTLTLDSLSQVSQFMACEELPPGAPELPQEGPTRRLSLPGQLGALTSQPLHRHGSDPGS
Sequence of Cytochrome P450 2C19 (P33261 whole entry): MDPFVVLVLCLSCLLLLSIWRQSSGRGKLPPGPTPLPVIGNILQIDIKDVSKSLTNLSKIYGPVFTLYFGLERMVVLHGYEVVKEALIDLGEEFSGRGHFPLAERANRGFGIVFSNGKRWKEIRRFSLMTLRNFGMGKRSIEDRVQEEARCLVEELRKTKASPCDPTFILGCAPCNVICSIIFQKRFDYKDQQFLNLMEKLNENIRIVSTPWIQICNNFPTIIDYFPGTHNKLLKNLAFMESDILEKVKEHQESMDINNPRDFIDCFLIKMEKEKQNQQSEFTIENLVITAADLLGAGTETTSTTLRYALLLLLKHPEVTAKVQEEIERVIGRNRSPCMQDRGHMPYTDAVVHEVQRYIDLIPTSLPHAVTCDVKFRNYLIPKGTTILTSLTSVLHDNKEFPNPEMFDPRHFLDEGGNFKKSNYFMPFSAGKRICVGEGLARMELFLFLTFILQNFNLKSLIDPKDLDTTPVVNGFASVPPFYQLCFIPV
Sequence of Cytochrome P450 3A4 (P08684 whole entry): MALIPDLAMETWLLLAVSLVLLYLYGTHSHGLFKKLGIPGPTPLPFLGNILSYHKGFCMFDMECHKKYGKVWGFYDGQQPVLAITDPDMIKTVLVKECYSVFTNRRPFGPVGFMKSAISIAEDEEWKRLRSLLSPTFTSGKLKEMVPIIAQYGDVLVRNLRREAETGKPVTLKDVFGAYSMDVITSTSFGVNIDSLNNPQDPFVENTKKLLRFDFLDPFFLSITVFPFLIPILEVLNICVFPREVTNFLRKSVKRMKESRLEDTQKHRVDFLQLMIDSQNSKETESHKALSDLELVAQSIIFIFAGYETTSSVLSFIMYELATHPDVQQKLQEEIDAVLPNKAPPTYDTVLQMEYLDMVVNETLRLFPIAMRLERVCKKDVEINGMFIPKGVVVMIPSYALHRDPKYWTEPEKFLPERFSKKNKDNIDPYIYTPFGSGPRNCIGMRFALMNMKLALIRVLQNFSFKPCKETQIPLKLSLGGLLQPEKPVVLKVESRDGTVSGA

Row | SMILES | MNTC at 72 h [1] [µM] | GI50 [2] [µM] | IC50 at 6 h [3] [µM] | pIC50 (Cytochrome P450 2C19) | Ratio IC50 [4] | pIC50 [5] | GI50 at 48 h [6] [µM] | inhibition at 10 µM (Trypanosoma brucei [7]) [%] | pIC50 [8] | pIC50 (Pteridine reductase 1) | inhibition [9] | pIC50 (Cytochrome P450 2D6) | pIC50 (Cytochrome P450 2C9) | inhibition (Trypanosoma brucei [10]) [%] | growth inhibition (GI) (Leishmania infantum) | pIC50 (Cytochrome P450 1A2) | pIC50 (Cytochrome P450 3A4) | inhibition at 50 µM (Trypanosoma cruzi) [%] | growth inhibition (GI) (Trypanosoma cruzi) | also measured
1 | Nc1nc2ccc(C(=O)NCc3ccccc3[N+](=O)[O-])cc2s1 | > 25 | > 25 | < 10 | < 4.60 | 2 to 100 | 5.19 | > 25 | 18 | < 4.60 | 5.45 | > 60% | < 4.60 | < 4.60 | > 60 | Non-Toxic | < 4.60 | > 5.00 | 19 | – | –
2 | Nc1nc2c(C(=O)NCc3ccc(Cl)c(Cl)c3)cc(O)c(O)c2s1 | > 25 | > 25 | > 25 | < 4.60 | 2 to 100 | 4.49 | > 25 | 16 | < 4.60 | 4.43 | > 60% | > 5.00 | < 4.60 | > 60 | Non-Toxic | < 4.60 | > 5.00 | 18.3 | – | –
3 | COC(=O)c1ccc(CS(=O)(=O)c2ccc3nc(N)sc3c2)cc1 | > 25 | > 25 | > 25 | > 5.00 | 2 to 100 | < 4.00 | > 25 | 14 | < 4.60 | 4.18 | > 60% | > 5.00 | 4.60 to 5.00 | > 60 | – | < 4.60 | 4.60 to 5.00 | – | Non-Toxic | inhibition at 10 µM (Leishmania infantum; Leishmania infantum, THP-1, 72 h, read-out: GI): 12%
4 | Nc1nc2ccc(C(=O)NCCc3c[nH]c4ccccc34)cc2s1 | > 25 | > 25 | > 25 | 4.60 to 5.00 | 2 to 100 | 4.63 | > 25 | 27 | < 4.60 | – | inactive | < 4.60 | < 4.60 | > 60 | Non-Toxic | < 4.60 | < 4.60 | 1.64 | – | IC50 (Pteridine reductase 1): Not Active
5 | Nc1nc2ccc(OCc3ccccc3)cc2s1 | > 25 | > 25 | > 25 | < 4.60 | 2 to 100 | 4.87 | > 25 | 28 | > 5.00 | – | inactive | > 5.00 | < 4.60 | > 60 | Non-Toxic | > 5.00 | 4.60 to 5.00 | – | Non-Toxic | IC50 (Pteridine reductase 1): Not Active
6 | Nc1nc2ccc(SCc3ccccc3)cc2s1 | 10 to 25 | > 25 | > 25 | > 5.00 | 2 to 100 | 5.72 | > 25 | 14 | < 4.60 | 4.09 | > 60% | > 5.00 | < 4.60 | > 60 | Non-Toxic | > 5.00 | 4.60 to 5.00 | – | Non-Toxic | –
7 | N#Cc1ccc(CNC(=O)c2ccc3nc(N)sc3c2)cc1 | > 25 | > 25 | > 25 | < 4.60 | 2 to 100 | 4.37 | > 25 | 8 | < 4.60 | 4.13 | > 60% | < 4.60 | < 4.60 | > 60 | Non-Toxic | < 4.60 | < 4.60 | – | Non-Toxic | –
8 | COC(=O)C1CCN(C(=O)c2ccc(CS(=O)(=O)c3ccc4nc(N)sc4c3)cc2)CC1 | > 25 | > 25 | > 25 | > 5.00 | 2 to 100 | 4.61 | > 25 | – | < 4.60 | 4.30 | > 60% | > 5.00 | > 5.00 | > 60 | Non-Toxic | < 4.60 | > 5.00 | – | Non-Toxic | growth inhibition (GI) (Trypanosoma brucei [7]; trypanosoma brucei, 10 µM): Non-Toxic
